# Source: PubChem BioAssay
# pCIP destab = lowers stability of the mouse p/CIP coactivator protein. 290,000 compounds, 0.01% hits. F442A p/CIP-EGFP cells, EGFP fluorescence, 16 h. decrease of EGFP signal, % at 10 µM. Q05BA5. AID 1984;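 active = EGFP signal decrease of at least 30% at 10 µM or well 3 SD below plate mean, unless failing retest; inactive = the rest, including hits failing retest or dose response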
# ABCB6 inh MLPCN = inhibitors of human ABC transporter ABCB6; Q9NP58; AID 602162; 360,000 compounds, 0.19% hits; K562-ABCB6 porphyrin accumulation, flow cytometry, 1 h; active compounds read low; fluorescence ratio to DMSO, % at 10 µM;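 active = fluorescence ratio to DMSO below 75%, the collection mean minus 3 SD; inconclusive = too few cells collected in the well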;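 note: signal is porphyrin accumulated inside mitochondria; 100% equals median channel fluorescence of DMSO control wells; lower ratio means ABCB6 inhibition with less porphyrin fluorescence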
# Target sequence (Q9NP58 whole entry, looked up): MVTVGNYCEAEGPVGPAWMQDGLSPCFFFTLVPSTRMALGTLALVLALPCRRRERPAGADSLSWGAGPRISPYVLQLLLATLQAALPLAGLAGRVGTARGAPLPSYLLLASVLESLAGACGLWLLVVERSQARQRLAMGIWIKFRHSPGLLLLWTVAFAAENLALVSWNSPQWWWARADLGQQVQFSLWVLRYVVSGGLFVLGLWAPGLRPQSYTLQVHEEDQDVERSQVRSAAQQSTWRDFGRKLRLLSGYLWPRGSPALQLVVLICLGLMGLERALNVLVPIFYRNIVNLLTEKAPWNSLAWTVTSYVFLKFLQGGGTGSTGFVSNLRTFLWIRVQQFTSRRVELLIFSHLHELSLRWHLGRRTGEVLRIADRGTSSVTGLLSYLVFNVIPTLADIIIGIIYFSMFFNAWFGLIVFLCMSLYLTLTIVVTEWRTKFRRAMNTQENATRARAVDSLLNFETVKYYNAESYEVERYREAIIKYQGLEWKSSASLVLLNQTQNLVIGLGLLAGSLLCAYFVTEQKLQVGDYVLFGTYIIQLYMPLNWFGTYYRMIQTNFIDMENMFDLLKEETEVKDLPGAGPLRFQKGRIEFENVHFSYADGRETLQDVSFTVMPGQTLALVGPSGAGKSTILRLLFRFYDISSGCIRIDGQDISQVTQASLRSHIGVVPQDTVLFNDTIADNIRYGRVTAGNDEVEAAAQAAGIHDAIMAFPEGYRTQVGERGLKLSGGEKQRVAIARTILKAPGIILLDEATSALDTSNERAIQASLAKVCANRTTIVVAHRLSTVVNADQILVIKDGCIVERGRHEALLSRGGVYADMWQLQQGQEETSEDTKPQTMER
# V-ATPase pHluor = yeast V-ATPase proton transport regulation by pHLuorin. response, % at 10 µM. 350,000 compounds, 0.37% hits. AID 504577. S. cerevisiae, pHLuorin cytosolic pH fluorescence; in the data active = response mostly above about 7.3%, no sharp cut-off; inactive = mostly below about 5.4%; note: actives read high
# Cl transport mod = modulators of human KCC2 chloride dependent transport. Q9H2X9. KCC2 cells, thallium flux FluoZin-2 fluorescence. B-score of Tl+ flux slope (higher = more flux/activation; lower = inhibition) at 10 µM. 190,000 compounds, 2.2% hits;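 active = thallium flux slope and its plate-corrected score both differing from the plate sample mean at a set confidence after two filtering rounds, in either direction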;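 note: slope of fluorescence scaled to starting intensity during 10 to 20 s after thallium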
# Dynein transport = dynein cargo transport inhibition; 3617.4 mouse cells, GR-EGFP nuclear translocation imaging; test concentration mostly 20 µM; stimulated with dexamethasone, 1 µM; active compounds read low; z-score, hits read low; 220,000 compounds, 0.47% hits; AID 1381;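 active = plate z-score of nuclear minus cytoplasmic receptor signal below a set negative limit, without overly bright fluorescence or cell loss, cut at about -3.5 in these data, passing the limit was not always enough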;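 note: z-score of nuclear minus cytoplasmic ring GR-EGFP intensity difference per well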
#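 Medium: Induction medium lacking tetracycline, stripped serum | Probe or stimulus: 1.0 µM final dexamethasone stimulus | Schedule: 48 h induction, then 1 h compound, then 30 min agonist, 37 °C | Signal: Automated 10x imaging of fixed Hoechst-stained cells | Evaluation: Per-cell GR-EGFP intensity, nucleus versus surrounding cytoplasmic ring, well-averaged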
# KCC2 sec1 = confirmation of human KCC2 transport modulators | shares compounds with Cl transport mod | HEK293-KCC2, thallium flux, FluoZin2 fluorescence; active compounds read high | normalised thallium flux (F/F0 slope) at 10 µM | 3,700 compounds, 15% hits | AID 1713;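 active = thallium flux slope above the same plate's solvent-only control mean plus 3 SD; inconclusive = the two replicate wells disagree; inactive = no significant difference from solvent-only control wells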
# KCC2 bumet counter = bumetanide-insensitive thallium flux in KCC2 cells with ouabain, counter-screen | AID 1714 | HEK293-KCC2 + bumetanide/ouabain, thallium flux FluoZin2; active compounds read high | shares compounds with Cl transport mod | 3,700 compounds, 49% hits | normalized thallium flux at 10 µM;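 active = thallium entry rate above the same plate's blocked-transporter control wells by more than 3 SD; inconclusive = the two repeat wells disagree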;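 note: raw slope of fluorescence over initial fluorescence between 10 and 20 s after thallium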
# KCC2 secondary2 = KCC2 (human) modulation, second secondary assay. normalized thallium flux at 10 µM. HEK293-KCC2, thallium flux FluoZin2 fluorescence; actives lie on both sides; F/F0 rise rate, 10–20 s post-thallium. 3,700 compounds, 23% hits. AID 1715. shares compounds with Cl transport mod;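 active = thallium flux slope more than 3 SD above or below the plate's solvent-only control mean, mostly below; inconclusive = the two repeat wells disagreed; inactive = no significant shift from solvent-only controls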;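 note: raw slope with 0.1% DMSO as baseline and bumetanide as block control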
# HEK293 Tl flux = acts in parental HEK cells, KCC2 counter-screen. shares compounds with Cl transport mod. thallium flux rate (normalised fluorescence) at 10 µM. HEK293 parental cells, thallium flux FluoZin2, ouabain; baseline-ratio fluorescence slope, 10–20 s after thallium. AID 1716. 3,700 compounds, 46% hits;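 active = thallium flux rate significantly above the same plate's solvent-only control wells, beyond their mean plus 3 SD; inconclusive = the two replicate wells gave conflicting results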
# KCC2 retest ouab = modulates human KCC2 on retest with ouabain. shares compounds with Cl transport mod. HEK293-KCC2, thallium flux FluoZin2 fluorescence; bidirectional: low = inhibitor, high = activator. 3,700 compounds, 48% hits. raw Tl+ flux slope (below DMSO = inhibition, above = activation) at 10 µM. AID 1717;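 active = thallium flux slope beyond 3 SD from same-plate DMSO control mean in most replicates, usually higher, sometimes lower; inconclusive = repeat tests gave conflicting results; inactive = no significant difference from controls in most replicates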;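 note: slope of initial-normalized fluorescence between seconds 10 and 20 after thallium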
# HEK counter2 = acts in parental HEK cells, second KCC2 counter-screen | shares compounds with Cl transport mod | HEK293 parental, thallium flux FluoZin-2 fluorescence slope | thallium flux slope at 10 µM | 3,700 compounds, 33% hits;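 active = thallium flux slope above the same plate's solvent-control mean plus 3 SD in both duplicate wells; inconclusive = duplicate wells that disagreed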;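 note: run without ouabain in cells lacking the KCC2 cotransporter; slope of fluorescence scaled to its starting value between 10 and 20 s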
# Numbers without * were called inactive; ? = inconclusive; . = no result given. This excerpt belongs to a sample that is enriched for hits.
SMILES,pCIP destab,ABCB6 inh MLPCN,V-ATPase pHluor,Cl transport mod,Dynein transport,KCC2 sec1,KCC2 bumet counter,KCC2 secondary2,HEK293 Tl flux,KCC2 retest ouab,HEK counter2
COc1ccc(N2CCN(CCCn3c(=S)[nH]c4ncccc4c3=O)CC2)cc1,-6,92,1,8.9*,0.93,0.0071,0.032*,0.037,0.02*,0.031*,0.018*
CC(C)(C)c1cc(C(=O)NNC(=O)c2ccc(Cl)cc2)no1,-1,102,1,94*,1.4,0.037*,0.1*,0.05*,0.057*,?,0.026*
CCOc1cccc(N2CCN(CCNC(=O)Nc3ccc(C)cc3)CC2)c1C,1,101,7,.,.,.,.,.,.,.,.
CCOC(=O)C1=CN(Cc2ccco2)S(=O)(=O)N(C)C1c1ccc(F)c(Cl)c1 (stereo not drawn),.,104,2,.,.,.,.,.,.,.,.
Cc1ccc(S(=O)(=O)N2CCCC2)cc1C(=O)NCc1ccccn1,8,99,-1,.,.,.,.,.,.,.,.
O=C(Nc1ccc(Cl)c(C(F)(F)F)c1)C1Cc2c(-c3ccc4c(c3)OCO4)ccnc2O1 (stereo not drawn),.,97,.,.,.,.,.,.,.,.,.
CCOc1cc(/C=N/NC(=O)CN(CCc2ccccc2)S(=O)(=O)c2ccc(NC(C)=O)cc2)ccc1O,-10,100,-1,-6.4*,0.85,0.0073,0.0051,0.036,0.0042,?,0.01
CCC1(c2ccccc2)NC(=S)N(c2ccc(C)cc2)N1 (stereo not drawn),2,98,1,78*,-1.3,0.031*,0.1*,0.073*,0.093*,0.092*,0.091*
O=C(O)/C=C/c1cn(Cc2ccccc2)nc1-c1ccccc1,-8,97,2,-3.2*,-0.78,0.0069,0.0044,?,0.0072,0.015*,0.0097
COc1ccc(NC(=O)CSc2nc3ccsc3c(=O)n2CCC(=O)O)c(OC)c1,-10,101,-2,.,.,.,.,.,.,.,.
CNC(=O)C1CC(=O)N(CCc2ccc(OC)c(OC)c2)C(=Nc2ccc(F)cc2)S1 (stereo not drawn),-6,94,-2,0.95,-0.55,.,.,.,.,.,.
Cc1ccc(-c2cc(C(F)F)n3ncc(C(=O)N4CCCCC4c4cccnc4)c3n2)cc1 (stereo not drawn),-24,102,14,-2.6,-0.033,.,.,.,.,.,.
O=C1CSC(=Nc2ccccc2)N1,-4,95,-3,5.7*,0.088,0.0079,?,0.033,0.008,0.022,?
O=C(/C=N/NC(=O)c1ccc(Cl)cc1Cl)c1ccccc1,-11,92,8,91*,1,0.0062,0.1*,0.062*,0.048*,0.076*,0.039*
CCC1CCCCN1C(=O)CSc1nnc(CNC(=O)c2cc(OC)c(OC)c(OC)c2)o1 (stereo not drawn),-5,98,0,6.7*,3,0.0076,0.0046,0.032,0.0079,0.02,0.011
C/C(=N\NC(=O)c1c(Br)c(C)nn1C)c1cccc(NC(=O)C2CCC2)c1,-21,95,-1,-5.2*,-0.21,0.0055,0.0047,0.027,0.0071,0.017,0.0096
O=C(O)CC/C(=C\c1ccc(N2CCOCC2)c([N+](=O)[O-])c1)c1nc2ccccc2s1,22,95,1,-8.5*,0.65,0.0057,0.0048,0.021*,0.0074,?,0.011
O=C1OCCC1Sc1nc2ccccc2c(=O)n1-c1ccc(F)cc1 (stereo not drawn),4,94,0,2.3,-0.1,.,.,.,.,.,.
C=CCN(CC=C)C(=S)NC(=O)/C=C/c1ccc(OC)cc1,10,102,-1,74*,-0.54,0.01*,0.14*,0.096*,0.11*,0.11*,0.087*
C=CCn1c(C)cc(C(=O)CSc2nnc(NCc3ccccc3)s2)c1C,5,90,2,-2.7*,-0.53,0.0067,0.0047,0.035,?,?,0.011
CCCCCCCCN1C(=O)[C@H](CC(=O)NCc2cccc(C(F)(F)F)c2)C[C@@]2(C(=O)OC)CCCCC=C12,.,92,.,.,.,.,.,.,.,.,.
CCc1cc2c(SCC#N)ncnc2s1,4,107,0,6.1*,3.1,0.0066,0.017*,0.036,0.017*,0.027*,0.017*
c1ccc(CN(Cc2ccccc2)c2nn[nH]n2)cc1,1,97,-2,.,0.055,.,.,.,.,.,.
O=C(O)CNc1nc(-c2ccccc2)nc2c1oc1ccccc12,1,96,-5,.,-0.036,0.0066,0.0053,0.029,0.0077,0.019,0.01
Fc1ccc(NC(=S)NN=Cc2ccccc2Cl)cc1,.,96,1,.,.,.,.,.,.,.,.
SMILES,pCIP destab,ABCB6 inh MLPCN,V-ATPase pHluor,Cl transport mod,Dynein transport,KCC2 sec1,KCC2 bumet counter,KCC2 secondary2,HEK293 Tl flux,KCC2 retest ouab,HEK counter2
COc1ccccc1NS(=O)(=O)c1ccc(N/N=C/c2c(C)nn(-c3ccccc3)c2N2CCCC2)c([N+](=O)[O-])c1,-4,92,-2,-0.91,0.84,.,.,.,.,.,.
CCOC(=O)c1c(NC(=O)C2C3C=CC(C3)C2C(=O)O)sc2c1CC(C)CC2 (stereo not drawn),2,103,1,-1.5,0.051,.,.,.,.,.,.
Cc1cc(=O)[nH]c2ccc(Cl)cc12,-4,96,-5,.,-0.8,0.0098,0.0052,0.037,0.0044,0.021,0.011
O=C(NCC1CCN(Cc2ccc(Cl)cc2)CC1)C1CCCN(c2ncnc3c2nc2n3CCCCC2)C1 (stereo not drawn),3,100,3,.,.,.,.,.,.,.,.
COc1ccc(S(=O)(=O)N2CCOCC2)cc1NC(=O)CSc1ccc(F)cc1,.,93,-1,.,.,.,.,.,.,.,.
S=C(Nc1ccccc1)Nc1ccc(Cl)cn1,-12,95,-3,5.8*,-0.82,0.018,0.017*,0.03,0.01*,0.019,0.012
COc1cccc(CNC(=O)C2CCN(S(=O)(=O)c3ccc4c(c3)C(C)(C)C(=O)N4C)CC2)c1,.,102,.,.,.,.,.,.,.,.,.
O=C(Cn1nnc2c(cnn2-c2ccc(F)cc2)c1=O)Nc1ccccc1C(F)(F)F,-11,95,1,-3.9*,0.61,0.0073,?,0.033,0.0071,0.017*,0.01
O=C(CCNS(=O)(=O)c1cccc2nonc12)NCCc1ccc(Cl)cc1,-11,102,-3,-3.6*,-0.76,?,0.0059,0.032,0.0069,0.017*,0.0095
c1cnc2c(SCc3ccc(-c4nnco4)cc3)cccc2c1,4,93,7,-5.7*,0.012,0.011,0.015*,0.035,0.0041,0.021*,0.012
CC(OC(=O)c1ccco1)C(=O)Nc1ccc(C(F)(F)F)cc1 (stereo not drawn),.,102,-1,.,.,.,.,.,.,.,.
CCc1nnc(NS(=O)(=O)c2ccc(N3C(=O)c4ccc(C(=O)O)cc4C3=O)cc2)s1,-3,99,3,1.1,0.68,.,.,.,.,.,.
